Broadly, the MIC is the lowest concentration that inhibits growth of the organism. The low end stands for inhibition by little substance, the high end for a need for much substance. In general, IC50 refers to the concentration that inhibits the measured activity by half. A low value points to higher potency.

≈ marks a conversion by molar mass, not a printed value. Calls of active or inactive are those of the source. The rule behind the calls is not given here. A value given as a limit tells only on which side of the number the result lay.

The subject of assay [1] is Staphylococcus aureus. Description: Antibiotic activity against methicillin-resistant Staphylococcus aureus isolate CAIRD142 by broth microdilution assay or Alamar blue dye based colorimetric assay. The class given is functional. Summed up:
(§1)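 Minimum inhibitory concentration (MIC) by broth microdilution following CLSI standards, with Alamar Blue as the colorimetric reporter. Test compounds were made up as 50 mM stocks in DMSO and serially diluted 2-fold in the test wells. The top final well concentration was 500 μM (500, 250, 125, 64, 32, 16, 8, 4, 2, 1 μM, etc.).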
(In general: Broth dilution looks for growth in wells or tubes with falling amounts of substance.)

Assay [2] has as its system Staphylococcus aureus. The experiment in a line: Antibiotic activity against methicillin-resistant Staphylococcus aureus isolate CAIRD148 by broth microdilution assay or Alamar blue dye based colorimetric assay. The class given is functional. Summed up:
as §1

Assay [3] concerns Staphylococcus aureus. The experiment in a line: Antibiotic activity against methicillin-resistant Staphylococcus aureus isolate CAIRD116 by broth microdilution assay or Alamar blue dye based colorimetric assay. Format: functional. The method in brief:
as §1

A further assay relates to Streptococcus pyogenes. The experiment in a line: Antibiotic activity against Streptococcus pyogenes by broth microdilution assay or Alamar blue dye based colorimetric assay. The class given is functional. The method in brief:
(§2)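 Broth microdilution following CLSI standards, read colorimetrically with Alamar Blue. Test compounds were made as 50 mM stocks in DMSO, then serially diluted 2-fold in the test wells from a top final concentration of 500 μM (500, 250, 125, 64, 32 μM and lower). The MIC was taken from this dilution series.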

A further assay has as its system Bacillus anthracis. Description: Antibiotic activity against Bacillus anthracis by broth microdilution assay or Alamar blue dye based colorimetric assay. The class given is functional. Summed up:
as §1

The next assay has as its system Candida albicans. Description: Antibiotic activity against Candida albicans by broth microdilution assay or Alamar blue dye based colorimetric assay. Format: functional.
Another assay relates to Nakaseomyces glabratus. Description: Antibiotic activity against Candida glabrata by broth microdilution assay or Alamar blue dye based colorimetric assay. Format: functional.
In another assay the target is Stromelysin-1 (Homo sapiens, UniProt P08254). The experiment in a line: Inhibition of MMP3 (unknown origin).
Another assay concerns Bacillus subtilis. The experiment in a line: Antibiotic activity against Bacillus subtilis by broth microdilution assay or Alamar blue dye based colorimetric assay. Format: functional. Summed up: as §2
Assay [4] deals with Staphylococcus aureus. Description: Antibiotic activity against Staphylococcus aureus 13709 by broth microdilution assay or Alamar blue dye based colorimetric assay. Format: functional. Summed up:
as §2

The subject of assay [5] is Staphylococcus aureus. Description: Antibiotic activity against methicillin-resistant Staphylococcus aureus isolate NE277 by broth microdilution assay or Alamar blue dye based colorimetric assay. Format: functional. The method in brief: as §1
For assay [6], the system named is RPMI-8226. The experiment in a line: Growth inhibition of human RPMI8226 cells at 10 uM incubated for 48 hrs by SRB assay. The class given is functional. As to conditions: RPMI-8226, 48 h, read-out: GI. A general note: The SRB assay estimates cell density from bound dye.
The test system of assay [7] is Ribosome. Description: Induction of ribosome stalling assessed as induction of stalling of ribosome at ermBL ORF at 50 uM by extension inhibition assay. Summed up: (§3)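 Primer extension inhibition was run on an ermBL gene template following the published procedure. Erythromycin, josamycin and tylosin were included in the reaction as references at 50 μM. The test agent was present at 50 or 250 μM.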

The nature of assay [8]: In-vitro inhibition of protein translation using pY71-sfGFP in PUREexpress in vitro protein synthesis system assessed as reduction in cell-free GFP protein translation at 50 uM measured every 20 mins for 2 hrs. Format: functional. Summed up: (§4)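 Cell-free transcription-translation reactions were programmed with the pY71-sfGFP plasmid. The antibiotic solution was dried at the bottom of the tube before the reaction components were added. Erythromycin, josamycin and tylosin served as references at a final 50 μM. Reactions were incubated at 37 °C, with GFP fluorescence (excitation 488 nm, emission 520 nm) read every 20 min for 2 h.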

A further assay relates to CCRF-CEM. The experiment in a line: Growth inhibition of human CCRF-CEM cells at 10 uM incubated for 48 hrs by SRB assay. The class given is functional. As to conditions: read-out: GI.
The test system of a further assay is K562. The experiment in a line: Growth inhibition of human K562 cells at 10 uM incubated for 48 hrs by SRB assay. The class given is functional. As to conditions: K562, 48 h, read-out: GI.
In assay [9] the test system is RPMI-8226. Description: Cytotoxicity human RPMI8226 cells assessed as cell lethality at 10 uM incubated for 48 hrs by SRB assay. Format: functional. Summed up: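 Single-dose (10 μM) screen run by the NCI Developmental Therapeutics Program across its 60 cell-line panel. Read as percent growth inhibition.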
For assay [10], the system named is Ribosome. The experiment in a line: Induction of ribosome stalling (unknown origin) assessed as induction of stalling of ribosome at ermBL ORF at 250 uM by extension inhibition assay. The method in brief: as §3
Assay [11] can be described thus: In-vitro inhibition of protein translation using pY71-sfGFP in PUREexpress in vitro protein synthesis system assessed as reduction in cell-free GFP protein translation at 250 uM measured every 20 mins for 2 hrs. Format: functional. Summed up: as §4

Stromelysin-1, sequence (P08254 whole entry): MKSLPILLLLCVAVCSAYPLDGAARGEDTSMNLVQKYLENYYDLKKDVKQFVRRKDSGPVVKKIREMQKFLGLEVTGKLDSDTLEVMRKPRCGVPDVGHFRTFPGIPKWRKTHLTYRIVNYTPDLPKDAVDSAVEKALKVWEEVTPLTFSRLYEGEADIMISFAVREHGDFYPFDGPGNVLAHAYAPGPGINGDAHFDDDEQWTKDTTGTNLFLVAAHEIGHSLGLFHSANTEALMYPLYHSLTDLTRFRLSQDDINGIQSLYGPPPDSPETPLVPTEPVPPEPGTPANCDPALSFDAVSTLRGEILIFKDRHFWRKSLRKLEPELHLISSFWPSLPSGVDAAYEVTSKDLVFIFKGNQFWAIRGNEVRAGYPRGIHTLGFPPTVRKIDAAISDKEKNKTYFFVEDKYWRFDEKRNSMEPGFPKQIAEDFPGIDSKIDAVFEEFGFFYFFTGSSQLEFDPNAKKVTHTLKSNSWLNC

Regarding `C[C@H]1COc2c(N3CCN(C)CC3)c(F)cc3c(=O)c(C(=O)O)cn1c23.C[C@H]1COc2c(N3CCN(C)CC3)c(F)cc3c(=O)c(C(=O)O)cn1c23.O` [LEVOFLOXACIN], the figures for the minimum inhibitory concentration (MIC) against Staphylococcus aureus [1], in the assay with Staphylococcus aureus [2] and against Staphylococcus aureus [3] were 0.25 µg/mL, above 16 µg/mL and above 16 µg/mL, respectively.
As for `CCC[C@@H]1C[C@@H](C(=O)N[C@@H]([C@H]2O[C@H](SC)[C@H](O)[C@@H](O)[C@H]2O)[C@H](C)Cl)N(C)C1` [CLINDAMYCIN], the MIC against Staphylococcus aureus [1], in the assay on Staphylococcus aureus [2] and against Staphylococcus aureus [3] was above 16 µg/mL each time.
For `C[C@@H]1CCCCCCCCC[C@H](OC(=O)CCC(=O)O)C(=O)/C=C/C(=O)O1`, the MIC in the assay on Streptococcus pyogenes came out at 125 µM (≈ 47.8 µg/mL); against Staphylococcus aureus [1] it was 16 µM; against Staphylococcus aureus [2] it was 16 µM; against Bacillus anthracis, 16 µM (≈ 6.12 µg/mL); with Candida albicans, 250 µM (≈ 95.6 µg/mL); against Nakaseomyces glabratus it was 125 µM (≈ 47.8 µg/mL). In addition, the MIC against Bacillus subtilis turned out to be 32 µM (≈ 12.2 µg/mL); against Staphylococcus aureus [4] it was 8 µM (≈ 3.06 µg/mL); against Staphylococcus aureus [5], 16 µM (≈ 6.12 µg/mL); in the assay on Staphylococcus aureus [3], 16 µM. The same compound had an IC50 against Stromelysin-1 of 50 µM. Moreover, the inhibition of growth at 10 µM in the assay on RPMI-8226 [6] stood at 48%.
In the case of `CC[C@H]1OC(=O)C[C@@H](O)[C@H](C)[C@@H](O[C@@H]2O[C@H](C)[C@@H](O[C@H]3C[C@@](C)(O)[C@@H](O)[C@H](C)O3)[C@H](N(C)C)[C@H]2O)[C@@H](CC=O)C[C@@H](C)C(=O)/C=C/C(C)=C/[C@@H]1CO[C@@H]1O[C@H](C)[C@@H](O)[C@@H](OC)[C@H]1OC`, the outcome in the assay on Ribosome [7] was Active. Also, the “translation inhibition (active/not active)” value in assay [8] was “Active”.
Take `C[C@H]1c2cccc(O)c2C(=O)C2=C(O)[C@]3(O)C(=O)C(C(N)=O)=C(O)[C@@H](N(C)C)[C@@H]3[C@@H](O)[C@@H]21.O` [DOXYCYCLINE]: the MIC against Staphylococcus aureus [1] amounted to 16 µg/mL; against Staphylococcus aureus [2] it was 0.25 µg/mL; against Staphylococcus aureus [3] it was 8 µg/mL.
With `C[C@@H]1CCCCCCCCC[C@H](OC(=O)CCC(=O)O)C(=O)C[C@@H](SC[C@@H](O)C(=O)O)C(=O)O1`, the MIC is 250 µM (≈ 126 µg/mL) against Streptococcus pyogenes; 32 µM in the assay on Staphylococcus aureus [1]; 16 µM in the assay with Staphylococcus aureus [2]; 16 µM (≈ 8.07 µg/mL) against Bacillus anthracis; above 250 µM against Candida albicans; 64 µM (≈ 32.3 µg/mL) against Nakaseomyces glabratus. In addition, the MIC against Bacillus subtilis worked out at 64 µM (≈ 32.3 µg/mL); in the assay with Staphylococcus aureus [4] it was 8 µM (≈ 4.04 µg/mL); with Staphylococcus aureus [5], 16 µM (≈ 8.07 µg/mL); against Staphylococcus aureus [3], 32 µM.
In the case of `C[C@H]1OC(=O)/C=C/C(=O)[C@@H](OC(=O)CCC(=O)O)CCCCCCCC[C@@H]1O`, the MIC stood at 64 µM (≈ 25.5 µg/mL) against Streptococcus pyogenes; 16 µM (≈ 6.38 µg/mL) in the assay on Bacillus anthracis; 125 µM (≈ 49.8 µg/mL) in the assay with Candida albicans; 64 µM (≈ 25.5 µg/mL) with Nakaseomyces glabratus; 64 µM (≈ 25.5 µg/mL) in the assay with Bacillus subtilis; 16 µM (≈ 6.38 µg/mL) against Staphylococcus aureus [4]. For the same compound, the inhibition of growth at 10 µM was determined as 48% in the assay with CCRF-CEM and 46% in the assay with K562.
In the case of `CC[C@H]1OC(=O)[C@H](C)[C@@H](O[C@H]2C[C@@](C)(OC)[C@@H](O)[C@H](C)O2)[C@H](C)[C@@H](O[C@@H]2O[C@H](C)C[C@H](N(C)C)[C@H]2O)[C@](C)(O)C[C@@H](C)C(=O)[C@H](C)[C@@H](O)[C@]1(C)O` [ERYTHROMYCIN], the outcome in the assay with Ribosome [7] was Active. For the same compound, the MIC in the assay with Staphylococcus aureus [1], with Staphylococcus aureus [2] and with Staphylococcus aureus [3] was above 32 µg/mL in each case. For the same compound, in assay [8], the “translation inhibition (active/not active)” value was “Active”.
For the compound `C[C@@H]1CCCCCCCCC[C@H](O)C(=O)C[C@@H](SC[C@@H](O)C(=O)O)C(=O)O1`, the outcome in the assay on Ribosome [7] and with Ribosome [10] was inactive. Further, the Activity in the assay on RPMI-8226 [9] worked out at 2.4%. Besides, the MIC in the assay on Streptococcus pyogenes was determined as 8 µM (≈ 3.24 µg/mL); in the assay with Staphylococcus aureus [1], 4 µM; with Staphylococcus aureus [2] it was 2 µM; in the assay on Bacillus anthracis, 8 µM (≈ 3.24 µg/mL); against Candida albicans, 64 µM (≈ 25.9 µg/mL); in the assay with Nakaseomyces glabratus, 16 µM (≈ 6.47 µg/mL). The MIC against Bacillus subtilis was 32 µM (≈ 12.9 µg/mL); in the assay with Staphylococcus aureus [4] it was 2 µM (≈ 0.809 µg/mL); against Staphylococcus aureus [5] it was 2 µM (≈ 0.809 µg/mL); in the assay with Staphylococcus aureus [3], 2 µM. For the same compound, the “translation inhibition (active/not active)” value in [8] was “inactive”. Moreover, in assay [11], the inhibition entry was “inactive”. The compound further returned an IC50 against Stromelysin-1 of 100 µM. Moreover, the inhibition of growth at 10 µM with K562 was 85%.
With `CO[C@@H]1[C@@H](O[C@@H]2O[C@H](C)[C@@H](O[C@H]3C[C@@](C)(O)[C@@H](OC(=O)CC(C)C)[C@H](C)O3)[C@H](N(C)C)[C@H]2O)[C@@H](CC=O)C[C@@H](C)[C@@H](O)/C=C/C=C/C[C@@H](C)OC(=O)C[C@H]1OC(C)=O`, the result in the assay on Ribosome [7] was Active. In addition, in assay [8], the “translation inhibition (active/not active)” value is “Active”.
Consider `Cc1nnc(SCC2=C(C(=O)O)N3C(=O)[C@@H](NC(=O)Cn4cnnn4)[C@H]3SC2)s1` [CEFAZOLIN], for which the MIC against Staphylococcus aureus [1], in the assay with Staphylococcus aureus [2] and in the assay with Staphylococcus aureus [3] was 256 µg/mL each time.
In the case of `C[C@@H]1CC(O)CCCCCCC[C@H](OC(=O)CCC(=O)O)C(=O)/C=C/C(=O)O1` (some centres not stated), the MIC against Streptococcus pyogenes is 125 µM (≈ 49.8 µg/mL); with Bacillus anthracis, 64 µM (≈ 25.5 µg/mL); in the assay on Candida albicans it was above 1000 µM; against Nakaseomyces glabratus it was above 1000 µM; with Bacillus subtilis, 250 µM (≈ 99.6 µg/mL); against Staphylococcus aureus [4], 32 µM (≈ 12.8 µg/mL).
On to `C[C@H]1OC(=O)/C=C/[C@@H](O)[C@@H](O)CCCCCCCC[C@@H]1O`, for which the MIC is 500 µM (≈ 150 µg/mL) in the assay on Streptococcus pyogenes; 250 µM (≈ 75.1 µg/mL) in the assay on Bacillus anthracis; above 1000 µM against Candida albicans; above 1000 µM against Nakaseomyces glabratus; above 1000 µM with Bacillus subtilis; 64 µM (≈ 19.2 µg/mL) in the assay on Staphylococcus aureus [4]. In the assay with CCRF-CEM, the inhibition of growth at 10 µM came out at 38%. In addition, on Stromelysin-1, the IC50 came out at 150 µM.

The values above are taken from ChEMBL document CHEMBL4270487, “The Berkeleylactones, Antibiotic Macrolides from Fungal Coculture” (J Nat Prod, 2017).
